Experimental data taken from PMC7719388 (Clinical and Translational Science, 2020).
Entries after “also recorded” stand apart in the source; their conditions may differ. Read-outs that look alike come from different tables or passages of the source. Each block holds one compound with its values, some of them ahead of it.

Legend:
[1] = cited from earlier work
KCa2 channel [2] = assay: In vitro inhibition of KCa2 channels; format: biochemical; details: equivalent of 0.77 µM
healthy male subjects [3] = assay: Tremorography; format: in vivo, human; details: all dose levels
How it was run: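 A three-axis accelerometer was taped to the dorsal mid third ray of the right hand. Subjects sat semirecumbent with the arm extended horizontally, hand dorsum up, at predefined pre- and post-dose times. Each axis was bandpass filtered at 1–20 Hz (zero-phase third-order Butterworth). Power spectral densities were combined by L1-norm, and the read-outs were peak frequency and its amplitude.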

healthy male subjects [4] = assay: 24-hour Holter ECG: QTcF, QT subintervals and concentration-effect analysis; format: in vivo, human; details: for ΔΔ Tp‐Tend / ΔΔJp‐Tpc / ΔΔQRS / ΔΔQTcF: model prediction at geometric mean Cmax
How it was run: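 Healthy men aged 18–45 received a 30-min IV infusion of test compound or 0.9% NaCl placebo, randomized and double-blind. 12-lead Holter recording ran for 24 h from just before dosing. At set times subjects lay supine for at least 8 min, and triplicate ECGs were extracted from the last 3 min. A blinded operator used global median beat analysis. QT was Fridericia-corrected and split into QRS, Jp‑Tpc and Tp‑Tend. Placebo-corrected change from baseline was modelled linearly against concentration, with subject as a random effect, and predicted at geometric mean Cmax per dose.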

[5] = Pharmacokinetics after 30-minute intravenous infusion; format: in vivo, human
How it was run: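 Healthy men received a 30-min IV infusion of test compound. Serum levels were measured by validated LC‑MS/MS (lower limit of quantification 5 ng/mL), with samples taken after each ECG extraction. Noncompartmental analysis was done per dose level. Values below the limit were set to zero before Tmax and treated as missing after Tmax.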

[6] = test system: Kv11.1 (human ether‐à‐go‐go‐related gene) channel; details: read-out: IC50 for the Kv11.1 channel; in vitro; ref unpublished data; cited from earlier work
conscious pigs = details: ref unpublished data; cited from earlier work
minipigs = details: high dose levels (equivalent to 27.3 mg/kg in man); cited from earlier work
KCa2 channel [7] = details: cited from earlier work
[8] = in man, assumed; cited from earlier work
[9] = in vitro, 30 µM (estimated concentration: 12,000 ng/mL); preclinical; cited from earlier work
healthy male subjects [10] = assay: First-in-human single ascending dose study: safety and tolerability; format: in vivo
How it was run: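 Six cohorts were randomized 6 active vs 2 placebo (5 vs 2 in cohort 1), with two sentinel subjects dosed 48 h ahead. Dosing was a 30-min IV infusion. Cohorts 1–3 used sterile water diluent and an 18G cannula. Cohorts 4–6 used 5% glucose at 1 mg/mL, a 16G cannula in the largest antecubital vein and a 5 mL 5% glucose flush. Monitoring covered AEs, physical examinations, vital signs, 24-h Holter and laboratory tests; discharge was at 7 days.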

[11] = 2 mg/kg, mean volume 15.0 mL, 6 subjects
[12] = 2 mg/kg, mean volume 33.3 mL, 6 subjects
[13] = 1.5 and 2 mg/kg, 3+3 subjects, changed formulation
[14] = 3 and 4 mg/kg, 3+3 subjects, changed formulation
[15] = 5 and 6 mg/kg, 3+3 subjects, changed formulation

SMILES: CN(CCOc1ccc(NS(C)(=O)=O)cc1)CCc1ccc(NS(C)(=O)=O)cc1 [Dofetilide, dofetilide]
effect on Jp‐Tpc interval per concentration [1]: 14.1 ms per ng/mL
effect on Tp‐Tend interval per concentration [1]: 14.5 ms per ng/mL

IC50 for the KCa2 channel, equivalent concentration (KCa2 channel [2]): ~ 300 ng/mL
tremorography mean amplitude (healthy male subjects [3]): 0.2 mG^2•Hz^‐1
tremorography recordings (healthy male subjects [3]): normal and unchanged
Geometric mean Cmax of AP30663 ([5]; 1 mg/kg, 5 mg/mL): 3398 ng/mL
Geometric mean Cmax of AP30663 ([5]; 1.5 mg/kg, 1 mg/mL): 4428 ng/mL
Geometric mean Cmax of AP30663 ([5]; 2 mg/kg, 1 mg/mL): 4644 ng/mL
Geometric mean Cmax of AP30663 ([5]; 2 mg/kg, 5 mg/mL): 6609 ng/mL
Geometric mean Cmax of AP30663 ([5]; 2 mg/kg, 10 mg/mL): 7154 ng/mL
Geometric mean Cmax of AP30663 ([5]; 3 mg/kg, 1 mg/mL): 7950 ng/mL
Geometric mean Cmax of AP30663 ([5]; 4 mg/kg, 1 mg/mL): 7994 ng/mL
Geometric mean Cmax of AP30663 ([5]; 5 mg/kg, 1 mg/mL): 7941 ng/mL
observed maximum total plasma concentration ([5]; 6 mg/kg dose level): around 25.5 µM
Geometric mean Cmax of AP30663 ([5]; 6 mg/kg, 1 mg/mL): 10245 ng/mL
dose proportionality of Cmax ([5]; 1-6 mg/kg): less than dose proportional increase
median Tmax ([5]; 30‐minute linear infusion): 30 min
Volume of distribution ([5]; highest dose levels): 98.4 L
clearance ([5]; lower dose levels): 11.5 L/h
Volume of distribution ([5]; lowest dose): 65.8 L
mean clearance ([5]; overall): 12.5 ± 3.2 L/h
clearance ([5]; three highest dose levels): 15.9 L/h
dose normalized Cmax and area under the curve (AUC) ([5]; with increasing doses): decreased with increasing doses
SMILES: CN(CC#N)C(=O)C[C@H](Nc1nc2ccccc2[nH]1)c1cccc(C(F)(F)F)c1 [AP30663]
ΔΔ Tp‐Tend (healthy male subjects [4]; 1 mg/kg, 5 mg/mL): 1.9 ± 1.3 ms
ΔΔJp‐Tpc (healthy male subjects [4]; 1 mg/kg, 5 mg/mL): 6.2 ± 3.0 ms
ΔΔQRS (healthy male subjects [4]; 1 mg/kg, 5 mg/mL): 1.0 ± 1.0 ms
ΔΔQTcF (healthy male subjects [4]; 1 mg/kg, 5 mg/mL, mean ± SD): 10.5 ± 3.3 ms
ΔΔ Tp‐Tend (healthy male subjects [4]; 1.5 mg/kg, 1 mg/mL): 2.6 ± 1.4 ms
ΔΔJp‐Tpc (healthy male subjects [4]; 1.5 mg/kg, 1 mg/mL): 7.0 ± 3.0 ms
ΔΔQRS (healthy male subjects [4]; 1.5 mg/kg, 1 mg/mL): 0.9 ± 1.0 ms
ΔΔQTcF (healthy male subjects [4]; 1.5 mg/kg, 1 mg/mL): 11.8 ± 3.4 ms
ΔΔ Tp‐Tend (healthy male subjects [4]; 2 mg/kg, 1 mg/mL): 2.8 ± 1.4 ms
ΔΔJp‐Tpc (healthy male subjects [4]; 2 mg/kg, 1 mg/mL): 7.2 ± 3.0 ms
ΔΔQRS (healthy male subjects [4]; 2 mg/kg, 1 mg/mL): 0.9 ± 1.9 ms
ΔΔQTcF (healthy male subjects [4]; 2 mg/kg, 1 mg/mL): 12.0 ± 3.5 ms
ΔΔ Tp‐Tend (healthy male subjects [4]; 2 mg/kg, 5 mg/mL): 4.1 ± 1.7 ms
ΔΔJp‐Tpc (healthy male subjects [4]; 2 mg/kg, 5 mg/mL): 8.8 ± 3.3 ms
ΔΔQRS (healthy male subjects [4]; 2 mg/kg, 5 mg/mL): 0.6 ± 1.1 ms
ΔΔQTcF (healthy male subjects [4]; 2 mg/kg, 5 mg/mL): 14.4 ± 3.9 ms
ΔΔ Tp‐Tend (healthy male subjects [4]; 2 mg/kg, 10 mg/mL): 4.5 ± 1.8 ms
ΔΔJp‐Tpc (healthy male subjects [4]; 2 mg/kg, 10 mg/mL): 9.2 ± 3.3 ms
ΔΔQRS (healthy male subjects [4]; 2 mg/kg, 10 mg/mL): 0.5 ± 1.1 ms
ΔΔQTcF (healthy male subjects [4]; 2 mg/kg, 10 mg/mL): 15.1 ± 4.1 ms
ΔΔ Tp‐Tend (healthy male subjects [4]; 3 mg/kg, 1 mg/mL): 5.0 ± 1.9 ms
ΔΔJp‐Tpc (healthy male subjects [4]; 3 mg/kg, 1 mg/mL): 9.8 ± 3.5 ms
ΔΔQRS (healthy male subjects [4]; 3 mg/kg, 1 mg/mL): 0.4 ± 1.2 ms
ΔΔQTcF (healthy male subjects [4]; 3 mg/kg, 1 mg/mL): 16.0 ± 4.3 ms
ΔΔ Tp‐Tend (healthy male subjects [4]; 4 mg/kg, 1 mg/mL): 5.0 ± 1.9 ms
ΔΔJp‐Tpc (healthy male subjects [4]; 4 mg/kg, 1 mg/mL): 9.9 ± 3.5 ms
ΔΔQRS (healthy male subjects [4]; 4 mg/kg, 1 mg/mL): 0.4 ± 1.2 ms
ΔΔQTcF (healthy male subjects [4]; 4 mg/kg, 1 mg/mL): 16.1 ± 4.3 ms
ΔΔ Tp‐Tend (healthy male subjects [4]; 5 mg/kg, 1 mg/mL): 5.0 ± 1.9 ms
ΔΔJp‐Tpc (healthy male subjects [4]; 5 mg/kg, 1 mg/mL): 9.8 ± 3.5 ms
ΔΔQRS (healthy male subjects [4]; 5 mg/kg, 1 mg/mL): 0.4 ± 1.2 ms
ΔΔQTcF (healthy male subjects [4]; 5 mg/kg, 1 mg/mL): 16.0 ± 4.3 ms
ΔΔ Tp‐Tend (healthy male subjects [4]; 6 mg/kg, 1 mg/mL): 6.5 ± 2.3 ms
ΔΔJp‐Tpc (healthy male subjects [4]; 6 mg/kg, 1 mg/mL): 11.7 ± 3.9 ms
ΔΔQRS (healthy male subjects [4]; 6 mg/kg, 1 mg/mL): 0.1 ± 1.4 ms
effect on PR interval (healthy male subjects [4]; all dose levels): no effect
effect on P‐wave duration (healthy male subjects [4]; all dose levels): no effect
effect on QRS duration (healthy male subjects [4]; all dose levels): no effect
effect on QTcF interval and QT subintervals (healthy male subjects [4]; all dose levels): dose‐dependent transient effect
effect on RR interval (healthy male subjects [4]; all dose levels): no effect
subjects with QTcF interval exceeding 450 ms (healthy male subjects [4]; any dose level): no subject
subjects with QTcF interval prolongation of > 60 ms (healthy male subjects [4]; any dose level): no subject
slope of concentration-effect on Tp‐Tend interval (± standard error) (healthy male subjects [4]; prespecified linear model, P = 0.001): 0.670 ± 0.221 ms/(ug/mL)
slope of concentration-effect on QTcF interval (± standard error) (healthy male subjects [4]; prespecified linear model, P = 0.003): 1.201 ± 0.431 ms/(ug/mL)
slope of concentration-effect on Jp‐Tpc interval (± standard error) (healthy male subjects [4]; prespecified linear model, P = 0.007): 0.799 ± 0.327 ms/(ug/mL)
slope of concentration-effect on QRS duration (± standard error) (healthy male subjects [4]; prespecified linear model, P = 0.870): −0.145 ± 0.129 ms/(ug/mL)
IC50 [6]: 4000 nM
atrial refractoriness (conscious pigs): selectively increase atrial refractoriness; also recorded: increased atrial refractoriness
conversion of vernakalant‐resistant AF (conscious pigs): converted vernakalant‐resistant AF
effect on ventricular repolarization (conscious pigs): little or no effect
reinduction of AF (conscious pigs): prevented its reinduction
tremor (minipigs): induced tremor
inhibition of KCa2 channel subclasses (KCa2 channel [7]): inhibits all three subclasses of KCa2 channels
IC50 (KCa2 channel [7]; read-out: IC50 for the KCa2 channel, preclinical, no reference given): 770 nM
IC50 (KCa2 channel [7]; read-out: IC50 for the KCa2 channels, in vitro, ref unpublished data): ~1000 nM
free fraction [8]: 6.4%
effect on the ventricular interval [9]: no effect
Number of AEs (healthy male subjects [10]; 1 mg/kg, 5 subjects): 1
Number of infusion site AEs (healthy male subjects [10]; 1 mg/kg, 5 subjects): 1
Severity of AEs (healthy male subjects [10]; 1 mg/kg, 5 subjects): Mild
Number of subjects with AEs (healthy male subjects [10]; 1 mg/kg, 5 subjects, AEs considered related): 1 (20%)
Median duration of AEs (healthy male subjects [10]; 1 mg/kg, 5 subjects, subject lost to follow-up, AE ongoing at day 7): >7 days ^a
Median duration of AEs (healthy male subjects [10]; [11]): 0.521 days
Number of AEs (healthy male subjects [10]; [11]): 4
Number of infusion site AEs (healthy male subjects [10]; [11]): 4
Number of subjects with AEs (healthy male subjects [10]; [11]): 4 (67%)
Severity of AEs (healthy male subjects [10]; [11]): Mild
Median duration of AEs (healthy male subjects [10]; [12]): 32 days
Number of AEs (healthy male subjects [10]; [12]): 10
Number of infusion site AEs (healthy male subjects [10]; [12]): 10
Number of subjects with AEs (healthy male subjects [10]; [12]): 5 (83%)
Severity of AEs (healthy male subjects [10]; [12]): Mild
Median duration of AEs (healthy male subjects [10]; [13]): 1.08 days
Number of AEs (healthy male subjects [10]; [13]): 3
Number of infusion site AEs (healthy male subjects [10]; [13]): 3
Number of subjects with AEs (healthy male subjects [10]; [13]): 1 (33%)
Severity of AEs (healthy male subjects [10]; [13]): Mild
duration of hardening of the vein upon palpation until resolved (healthy male subjects [10]; 2 subjects in cohort 3): ~4 months
Median duration of AEs (healthy male subjects [10]; [14]): 13 days
Number of AEs (healthy male subjects [10]; [14]): 2
Number of infusion site AEs (healthy male subjects [10]; [14]): 2
Number of subjects with AEs (healthy male subjects [10]; [14]): 1 (33%)
Severity of AEs (healthy male subjects [10]; [14]): Mild
Median duration of AEs (healthy male subjects [10]; [15]): 22 days
Number of AEs (healthy male subjects [10]; [15]): 2
Number of infusion site AEs (healthy male subjects [10]; [15]): 2
Number of subjects with AEs (healthy male subjects [10]; [15]): 1 (33%)
Severity of AEs (healthy male subjects [10]; [15]): Mild
central nervous system symptoms or signs (healthy male subjects [10]; all dose levels): no symptoms or signs of engagement of the central nervous system
serious AEs (healthy male subjects [10]; all dose levels): No serious AEs
number of AEs related to the administration site (healthy male subjects [10]; cohorts 1–3): 15
subjects with AEs related to the administration site (healthy male subjects [10]; cohorts 1–3, 10 of 17 subjects): 59%
subjects with AEs related to the administration site (healthy male subjects [10]; cohorts 4–6, 9 of 18 subjects): 50%
number of AEs related to the administration site (healthy male subjects [10]; cohorts 4–6, changed administration procedure): 15
overall safety and tolerability (healthy male subjects [10]; doses up to 6 mg/kg): safe and systemically well‐tolerated; also recorded: safe and well‐tolerated systemically
time to full recovery of infusion site AEs (healthy male subjects [10]; in vivo): up to 110 days
related AEs that were related to the infusion site (healthy male subjects [10]; mild, temporary): 33 of 34
number of AEs considered related to AP30663 administration (healthy male subjects [10]; of 73 AEs in 30 of 47 subjects): 34
